High-throughput results (PubChem BioAssay)
Efflux pump mplx – antifungal efflux pump inhibition, Nile Red retention. AID 485275. inhibition, % at 10 µM. S. cerevisiae Candida pump triplex. hit rate 0.44% among 330,000;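 active means plate passing quality check with inhibition over a set limit, or well fluorescence over plate mean plus 4 SD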;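 further: Nile Red retained in pooled yeast measured as flow cytometry median fluorescence; higher means more Nile Red kept so more efflux inhibition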
TbMetRS inhib – blocks T. brucei methionyl-tRNA synthetase activity. hit rate 0.4% among 360,000. inhibition, % at 11.9 µM. purified T. brucei MetRS, ATP depletion, Kinase-Glo luminescence. AID 624268;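 active means inhibition above a per-plate cutoff of the control wells' mean inhibition plus 3 SD, cut at about 5.5% in these data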
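Material: T. brucei methionyl-tRNA synthetase, purified; reagent: substrates ATP, L-methionine and bulk Escherichia coli tRNA; dosing: 11.9 µM single point; timing: 15 min plus 2 h at 25 °C; detection: luminescence of leftover ATP; evaluation: % inhibition; control set: DMSO-only wells as low control; replicates: singlicate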
AHR act – activators of human aryl hydrocarbon receptor; P35869; AHR-responsive luciferase reporter cells, luminescence; activation, % at 5 µM; hit rate 2.5% among 320,000; AID 2796; in the data active means activation above about 47%
Target sequence (P35869 whole entry, looked up): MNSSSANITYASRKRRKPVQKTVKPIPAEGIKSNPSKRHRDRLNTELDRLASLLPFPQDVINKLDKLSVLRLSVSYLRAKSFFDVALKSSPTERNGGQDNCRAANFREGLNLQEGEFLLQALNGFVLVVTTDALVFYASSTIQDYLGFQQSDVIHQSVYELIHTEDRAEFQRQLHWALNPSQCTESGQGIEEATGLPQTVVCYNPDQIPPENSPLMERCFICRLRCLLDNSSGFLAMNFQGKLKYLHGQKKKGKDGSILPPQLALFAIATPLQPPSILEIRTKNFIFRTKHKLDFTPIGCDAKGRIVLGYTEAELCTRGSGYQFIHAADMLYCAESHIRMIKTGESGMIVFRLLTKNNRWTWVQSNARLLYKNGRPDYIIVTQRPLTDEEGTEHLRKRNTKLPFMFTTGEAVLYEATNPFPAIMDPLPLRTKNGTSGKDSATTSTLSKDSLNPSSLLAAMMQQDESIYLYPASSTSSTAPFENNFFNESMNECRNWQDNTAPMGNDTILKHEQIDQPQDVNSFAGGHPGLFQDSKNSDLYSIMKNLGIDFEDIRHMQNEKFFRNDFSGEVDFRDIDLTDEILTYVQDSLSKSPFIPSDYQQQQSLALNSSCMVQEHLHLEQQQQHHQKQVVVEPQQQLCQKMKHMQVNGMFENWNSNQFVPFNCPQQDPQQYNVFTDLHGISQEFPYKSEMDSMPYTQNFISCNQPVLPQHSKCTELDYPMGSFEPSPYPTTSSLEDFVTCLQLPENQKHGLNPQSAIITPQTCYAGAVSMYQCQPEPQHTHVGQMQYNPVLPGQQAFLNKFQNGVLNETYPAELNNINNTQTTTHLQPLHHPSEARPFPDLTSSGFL
TAG inh – triacylglycerol accumulation inhibition; H9c2 cells, Nile Red lipid (TAG) fluorescence; cells loaded with 200 µM oleic acid; inhibition, % at 12.5 µM; hit rate 0.66% among 230,000; AID 651582;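 active means pattern-corrected inhibition of lipid staining of at least 50% with the nuclear-stain viability signal not falling by more than 50%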
SMARCA2 activ – SMARCA2 function activation, primary screen; MG213 cells, MMTV-luciferase reporter, dexamethasone, overnight; activation, % at 9.1 µM; hit rate 1% among 370,000; in the data active means activation above about 7.8%
Of the large screens only hits and unclear results are named; the others gave an inactive call. An excerpt weighted towards active compounds, which were near 4.1% of everything screened.

COc1ccccc1NC(=O)c1cnc2n(c1=O)CCS2	AHR act 67
CCOc1ccc(C2C=C(c3ccc(F)cc3)Nc3ncnn32)cc1 (centres undefined)	AHR act 62.7
O=C(Nc1ccc(Cl)c(Cl)c1)c1cccnc1	AHR act 71
O=C(COc1ccccc1Cl)NCc1nc(-c2ccccc2)no1	AHR act 47.6 (no result: TAG inh)
Cc1ccc(CSc2ccc3nnc(-c4cccnc4)n3n2)cc1	AHR act 71 (no result: TAG inh)
O=C(O)c1cccc([N+](=O)[O-])c1C(=O)Nc1ccc2ccccc2c1	AHR act 60
O=C(CSc1nnc(-c2ccccc2)n1-c1ccccc1)Nc1ccccc1-c1ccccc1	none (no result: Efflux pump mplx, TbMetRS inhib, AHR act, TAG inh)
CC1=NN(C(N)=S)C(=O)C1N=Nc1ccccc1C (centres undefined)	AHR act 56.6
COc1ccccc1N/C(N)=N/c1nc(C(F)(F)F)cc(=O)[nH]1	AHR act 49.9
O=c1c2ccccc2sc2ccc(NCCCN3CCOCC3)cc12	none
COc1ccc(NC(=O)Nc2ccccc2C(=O)N2CCCC2)cc1OC	none (no result: Efflux pump mplx, TbMetRS inhib, AHR act, TAG inh)
O=S(=O)(c1ccc(Cl)cc1)N1c2ccccc2Oc2nc3ccccc3nc21	none
Cn1c2ccccc2c2cc(C(=O)NNC(=O)CCl)sc21	AHR act 62
COC(=O)c1ccc2nc(-c3ccc(Cl)cc3)c(Cc3ccccc3)n2c1	none (no result: Efflux pump mplx, TbMetRS inhib, AHR act, TAG inh)
Cc1cc(NC(=O)c2ccc(F)cc2)n(CCOC(=O)c2ccc(F)cc2)n1	AHR act 49.8
CC(=O)c1c(C)[nH]c(C(=O)N2CCc3ccccc3C2)c1C	AHR act 48
Cc1c(Cl)cccc1NC(=S)N=Nc1c(O)n(CN2CCOCC2)c2ccccc12	Efflux pump mplx 29, AHR act 53 (no result: TbMetRS inhib, TAG inh, SMARCA2 activ)
Cc1cc(N2CCCN(C)CC2)n2nc(C)nc2n1	none (no result: Efflux pump mplx, TbMetRS inhib, AHR act, TAG inh)
Cc1c(C(=O)Nc2ccccn2)oc2c(Cl)cccc12	AHR act 74
C[C@@H]1OCN(C)[C@H]2C[C@H]3c4[nH]c5cccc(-c6ccccc6)c5c4CCN3C[C@@H]12	none (no result: Efflux pump mplx, TbMetRS inhib, AHR act, TAG inh)
Nc1cc(C(F)(F)F)ccc1NCCc1ccccn1	AHR act 64 (no result: TAG inh)
COc1cc(NC(=O)C2CCCCC2)c(OC)cc1NC(=O)c1ccccc1	AHR act 54.4 (no result: TAG inh)
Cc1ccc(NC(=O)c2sc3nc4c(c(-c5ccco5)c3c2N)CCC4)cc1	AHR act 60.3
COc1ccc2c(c1)c(C(=O)CN1CCOCC1)c(C)n2C	none
CC(C)=CCC/C(C)=C/CNCC(=O)N1c2ccccc2[C@]2(C)C[C@@H]3C(=O)N(C/C=C(\C)CCC=C(C)C)CC(=O)N3[C@H]12	none (no result: Efflux pump mplx, TbMetRS inhib, AHR act, TAG inh)
CC(C)OCc1c(C(=O)Nc2nccs2)oc2ccccc12	AHR act 57
N/C(=N\OC(=O)c1ccc(Cl)cc1)c1ccccn1	none (no result: TAG inh)
Cc1ccc(N/N=C/c2cccnc2)cc1	none (no result: TAG inh)
O=C(c1ccc(F)cc1Cl)N(Cc1ccccn1)CC1CCCO1 (centres undefined)	none (no result: Efflux pump mplx, TbMetRS inhib, AHR act, TAG inh)
COc1ccc(-c2[nH]n(-c3ccc([N+](=O)[O-])cc3)c(=O)c2C=NCc2ccc(F)cc2)cc1	none (no result: TAG inh)
O=C(/C=C/c1cccc2ccccc12)c1ccncc1	none
CCc1cc2c(COC(=O)c3cc(S(=O)(=O)N4CCOCC4)ccc3F)cc(=O)oc2cc1O	none
CN1/C(=C/c2cc[n+](C)c3ccccc23)C=Cc2ccccc21	none (no result: Efflux pump mplx, AHR act, SMARCA2 activ)
CCC(=O)Nc1ccc(Cl)c(NC(=O)c2cccc(OC)c2)c1	none (no result: TAG inh)
Cn1c(=O)cc(SCC(=O)Nc2ccccn2)c2ccccc21	AHR act 62 (no result: TbMetRS inhib, TAG inh)
COc1cc(OC)cc(-n2c3nc4ccccc4nc3c3c(=O)n(CC4CCCO4)cnc32)c1 (centres undefined)	Efflux pump mplx 1.1 (no result: TbMetRS inhib, TAG inh)
CCOC(=O)C1=NOC(C(C)=O)(C(=O)N2CCOCC2)C1 (centres undefined)	none (no result: Efflux pump mplx, TbMetRS inhib, AHR act, TAG inh)
COc1cc(NC(=O)C2CCCN(S(=O)(=O)c3ccccc3[N+](=O)[O-])C2)cc(OC)c1 (centres undefined)	none (no result: Efflux pump mplx, TbMetRS inhib, AHR act, TAG inh)
COc1ccc2[nH]c(-c3cccc(F)c3)cc(=O)c2c1	AHR act 58.2 (no result: Efflux pump mplx)
COc1cccc(C=NNc2nc3ccccc3s2)c1OC	none (no result: Efflux pump mplx, AHR act)
CCOc1cccc(C(=O)Nc2cccc(C(=O)NCC(C)C)c2)c1	AHR act 71.1 (no result: TAG inh)
COC(=O)[C@]12C[C@H](CC(=O)NCCCN3CCCC3=O)C(=O)N(Cc3ccco3)C1=C[C@H](C(C)(C)C)O[C@@H]2C	none (no result: Efflux pump mplx, TbMetRS inhib, AHR act, TAG inh)
Cc1ccc(CN2CCCCC(NC(=O)Nc3ccccc3-c3ccccc3)C2=O)cc1 (centres undefined)	none (no result: Efflux pump mplx, TbMetRS inhib, AHR act, TAG inh)
CCC(C)(C)C1CCC(=NNC(=O)c2ccoc2C)CC1 (centres undefined)	SMARCA2 activ 11.3
Nc1ccccc1C(=O)N=Nc1[nH]c(N)c2ccccc12	AHR act 61
Cc1ccc2c(c1)N(CCCC(=O)N(C)Cc1ccccc1Cl)C(=O)CO2	none (no result: Efflux pump mplx, TbMetRS inhib, AHR act, TAG inh)
O=C(COC(=O)CNC(=O)c1ccc(Cl)c([N+](=O)[O-])c1)NC(=O)c1ccccc1	AHR act 57
Cc1cc(C)c(C2C(C#N)=C(N)Oc3n[nH]c(C)c32)cc1CN1CCCC1 (centres undefined)	SMARCA2 activ 7.9 (no result: TAG inh)
Nc1c2c(nc3ccc(Br)cc13)N(C1CCCCC1)CC2	Efflux pump mplx 2.4, AHR act 52 (no result: TbMetRS inhib, TAG inh, SMARCA2 activ)
O=C(Nc1ccccc1[N+](=O)[O-])NC1CCCCN(Cc2ccc(Cl)cc2)C1=O (centres undefined)	none (no result: Efflux pump mplx, TbMetRS inhib, AHR act, TAG inh)
Nc1nn(-c2ccccc2)c(N)c1N=Nc1ccccc1F	AHR act 64 (no result: TAG inh)
CCCC(=O)Nc1ccc(C(=O)NNC(=S)NC(=O)c2cccs2)cc1	none (no result: TAG inh)
Cc1ccc(C(=O)CSc2nc(C)cc(C)c2C(N)=O)cc1	none (no result: TAG inh)
CCCn1cccc(C(=O)Nc2ccc(OC)cc2)c1=O	AHR act 75.4 (no result: TAG inh)
Oc1c(N=NC(=S)Nc2ccccc2F)c2ccccc2n1Cc1ccccc1Cl	none
CC(C)N(C(N)=NC(=O)OCc1ccccc1)C(C)C	none (no result: Efflux pump mplx, TbMetRS inhib, AHR act, TAG inh)
COc1ccc(-c2nnc(Nc3nc4c(OC)cccc4s3)o2)cc1	AHR act 75
CN(C)S(=O)(=O)c1cccc(C(=O)Nc2ccccc2Cl)c1	none (no result: TAG inh)
COCCCNC(=O)C[C@H]1C[C@@]2(C(=O)OC)C(=C[C@H](C(C)(C)C)O[C@@H]2C)N(Cc2ccco2)C1=O	none (no result: Efflux pump mplx, TbMetRS inhib, AHR act, TAG inh)
COc1cc(CNc2ccc(N3CCCC3)cc2)cc(Cl)c1OC	TAG inh 54
COc1cccc(NC(=O)C2CCCN2C(=O)NCc2ccccc2)c1 (centres undefined)	none (no result: Efflux pump mplx, TbMetRS inhib, AHR act, TAG inh)
CCOC(=O)Cc1cc(-c2ccccc2)nc2ccc3ccccc3c12	AHR act 93
O=[N+]([O-])c1ccc2ncnc(Nc3ccc4c(c3)OCCO4)c2c1	none
COc1ccc2[nH]cc(/C=C/C(=O)c3ccccc3)c2c1	none
COc1ccc(NC(=O)CCc2ccccc2)cc1NC(=O)c1ccco1	none (no result: TAG inh)
